Measured values from paper PMC8724909 (Molecular Systems Design & Engineering, 2021).

Experiments:
[1] = tested on: E. coli CFT073 nalidixic acid resistant line; assay: Galleria mellonella infection model, survival; type: in vivo; conditions: nalidixic acid at 50 mg per body weight kg; 48 h
Method in brief: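 Nalidixic acid-resistant strain was grown overnight in Mueller-Hinton II broth and washed twice in PBS. Larvae got 10^7 CFU in 10 μl PBS into the hemocoel via the first left proleg, then treatment via the second right proleg. Monotherapy doses were 10–100 mg/kg. Controls were PBS-only and untreated infected larvae. Larvae were kept at 37 °C for 48 h, with survival scored every 6 h.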

[2] = tested on: Galleria mellonella larvae; assay: Toxicity in Galleria mellonella larvae; type: in vivo; conditions: uninfected larvae injected with 10, 25, 50, 100 and 200 mg per body weight kg
Method in brief: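 Age- and weight-defined larvae, stored at 15 °C without food, were used uninfected. Groups of 10 larvae received hemocoel injections of test compound or nalidixic acid at 10, 25, 50, 100 and 200 mg/kg body weight, given with a 10 μl syringe.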

For `CCn1cc(C(=O)O)c(=O)c2ccc(C)nc21` [Nalidixic acid, nalidixic acid], the “improvement of survival of infected larvae, monotherapy” value [1] was “approximately 25%” and the toxicity in larvae [2] was “no toxicity”.
